In ChEMBL document CHEMBL4834416, “The Discovery of Novel ACA Derivatives as Specific TRPM2 Inhibitors that Reduce Ischemic Injury Both In Vitro and In Vivo” (J Med Chem, 2021):
Activity calls are given as the source filed them. No cut-off for these calls is given here.

Tests used:
SH-SY5Y [1] = assay: Cytotoxicity against human SH-SY5Y cells assessed as toxicity at 30 uM incubated for 24 hrs by CCK-8 assay; format: cell-based
In short: (§1)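 SH-SY5Y cells were seeded at 2 × 10⁴ per well and grown 12 h at 37 °C. They were then treated with compound (1–30 μM) under normoxic, normal-glucose conditions for 24 h. CCK-8 (10%) was added for 2 h at 37 °C and OD450 read. Viability was taken relative to untreated control after blank subtraction, with three replicate wells.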

[2] = target: T1, Transient receptor potential cation channel subfamily M member 2 (Homo sapiens, UniProt O94759); assay: Inhibition of human TRPM2 expressed in HEK293T cells assessed as suppression of H2O2-induced calcium flux at 1 uM measured after 30 mins by Fluo-3/AM assay; format: cell-based
T1 sequence (O94759 whole entry): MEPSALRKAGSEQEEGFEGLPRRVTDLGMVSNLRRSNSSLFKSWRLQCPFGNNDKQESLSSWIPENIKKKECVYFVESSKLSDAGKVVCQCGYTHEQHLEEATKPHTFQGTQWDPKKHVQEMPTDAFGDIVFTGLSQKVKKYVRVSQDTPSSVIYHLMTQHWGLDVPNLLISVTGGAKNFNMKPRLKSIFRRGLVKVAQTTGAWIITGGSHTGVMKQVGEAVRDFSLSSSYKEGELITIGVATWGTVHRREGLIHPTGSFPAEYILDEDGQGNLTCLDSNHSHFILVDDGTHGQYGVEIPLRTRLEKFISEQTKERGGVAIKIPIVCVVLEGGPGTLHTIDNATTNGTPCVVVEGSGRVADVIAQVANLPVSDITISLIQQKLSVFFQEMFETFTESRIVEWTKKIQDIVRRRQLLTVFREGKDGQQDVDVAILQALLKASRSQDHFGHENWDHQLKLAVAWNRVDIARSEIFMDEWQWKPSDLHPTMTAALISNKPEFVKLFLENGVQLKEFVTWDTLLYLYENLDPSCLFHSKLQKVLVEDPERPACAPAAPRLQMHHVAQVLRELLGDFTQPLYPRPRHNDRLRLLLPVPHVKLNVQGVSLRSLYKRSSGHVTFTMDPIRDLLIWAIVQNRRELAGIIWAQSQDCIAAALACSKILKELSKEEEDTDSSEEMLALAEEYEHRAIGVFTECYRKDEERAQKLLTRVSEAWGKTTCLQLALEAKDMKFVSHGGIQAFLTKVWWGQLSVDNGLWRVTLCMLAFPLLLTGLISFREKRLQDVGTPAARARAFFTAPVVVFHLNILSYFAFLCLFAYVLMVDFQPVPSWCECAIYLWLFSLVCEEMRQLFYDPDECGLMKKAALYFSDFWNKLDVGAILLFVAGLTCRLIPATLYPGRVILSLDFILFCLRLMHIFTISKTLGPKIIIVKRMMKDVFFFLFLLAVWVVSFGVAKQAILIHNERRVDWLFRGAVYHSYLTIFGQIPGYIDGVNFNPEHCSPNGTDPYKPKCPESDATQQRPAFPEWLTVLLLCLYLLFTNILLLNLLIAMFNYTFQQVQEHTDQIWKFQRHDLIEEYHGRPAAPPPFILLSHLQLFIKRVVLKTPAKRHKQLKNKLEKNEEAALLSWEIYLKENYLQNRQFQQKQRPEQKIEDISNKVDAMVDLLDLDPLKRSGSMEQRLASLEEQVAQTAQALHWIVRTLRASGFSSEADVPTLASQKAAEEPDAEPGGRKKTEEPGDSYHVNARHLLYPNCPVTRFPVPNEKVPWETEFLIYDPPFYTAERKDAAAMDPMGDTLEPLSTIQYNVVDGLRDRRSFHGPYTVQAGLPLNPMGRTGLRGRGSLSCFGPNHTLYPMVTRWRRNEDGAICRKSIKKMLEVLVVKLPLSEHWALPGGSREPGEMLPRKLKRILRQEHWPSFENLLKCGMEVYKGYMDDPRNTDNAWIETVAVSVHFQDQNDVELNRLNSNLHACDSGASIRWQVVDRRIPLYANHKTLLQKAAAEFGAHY

[3] = target: T1, Transient receptor potential cation channel subfamily M member 2; assay: Inhibition of human TRPM2 expressed in HEK293T cells assessed as blocked of ADPR-activated current by whole cell patch clamp electrophysiology; format: cell-based
[4] = target: T1, Transient receptor potential cation channel subfamily M member 2; assay: Inhibition of human TRPM2 expressed in HEK293T cells assessed as suppression of H2O2-induced calcium flux at 0.3 uM measured after 30 mins by Fluo-3/AM assay; format: cell-based
Mus musculus [5] = assay: Neuroprotective activity in mouse model of transient middle cerebral artery occlusion-induced cerebral ischemia-reperfusion injury assessed as reduction neurological score at 3 mg/kg, iv treated for 3 hrs after onset of reperfusion by TTC staining based assay (reference value: 2.4 +/- 0.5); format: functional
Mus musculus [6] = assay: Neuroprotective activity in mouse model of transient middle cerebral artery occlusion-induced cerebral ischemia-reperfusion injury assessed as reduction in infarct volume at 0.3 mg/kg, iv treated for 3 hrs after onset of reperfusion by TTC staining based assay (reference value: 52 +/- 1.7%); format: functional; design: scale not given: the % may be the effect or the level left
Mus musculus [7] = assay: Neuroprotective activity in mouse model of transient middle cerebral artery occlusion-induced cerebral ischemia-reperfusion injury assessed as reduction in infarct volume at 1 mg/kg, iv treated for 3 hrs after onset of reperfusion by TTC staining based assay (reference value: 52 +/- 1.7%); format: functional; design: scale not given: the % may be the effect or the level left
Mus musculus [8] = assay: Neuroprotective activity in mouse model of transient middle cerebral artery occlusion-induced cerebral ischemia-reperfusion injury assessed as reduction neurological score at 0.3 mg/kg, iv treated for 3 hrs after onset of reperfusion by TTC staining based assay relative to control; format: functional, organism-based
Mus musculus [9] = assay: Neuroprotective activity in mouse model of transient middle cerebral artery occlusion-induced cerebral ischemia-reperfusion injury assessed as reduction neurological score at 1 mg/kg, iv treated for 3 hrs after onset of reperfusion by TTC staining based assay relative to control; format: functional, organism-based
Mus musculus [10] = assay: Neuroprotective activity in mouse model of transient middle cerebral artery occlusion-induced cerebral ischemia-reperfusion injury assessed as reduction in infarct volume at 3 mg/kg, iv treated for 3 hrs after onset of reperfusion by TTC staining based assay (reference value: 57.6 +/- 4.9%); format: functional; design: scale not given: the % may be the effect or the level left
SH-SY5Y [11] = assay: Cytotoxicity against human SH-SY5Y cells assessed as cell viability under normoxic/normal sugar condition at 10 to 30 uM by CCK-8 assay; format: cell-based; details: dose 10-30 µM; in short: as §1
SH-SY5Y [12] = assay: Neuroprotective activity against oxygen glucose deprivation/reperfusion-induced cell death in human SH-SY5Y cells assessed as cell viability at 3 uM […] by CCK8 assay relative to control; format: functional
[13] = target: T2, Transient receptor potential cation channel subfamily M member 8 (Homo sapiens, UniProt Q7Z2W7); assay: Inhibition of human TRPM8 expressed in HEK293T cells assessed as blocked of menthol-activated current by whole cell patch clamp electrophysiology relative to control; format: cell-based
In short: (§2)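 Whole-cell patch clamp was run at room temperature on HEK293T cells transiently cotransfected with human TRPM8 plus GFP, 24–48 h before recording. ECS was 145 NaCl, 5.6 KCl, 2 MgCl₂, 1.2 CaCl₂, 10 HEPES, pH 7.2. Current was activated with 1 mM menthol, and compound was perfused at least 60 s after it stabilized. Inhibition was calculated relative to stable agonist current minus residual current; n = 3–6.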
Target sequence in this assay (Q7Z2W7 whole entry, the tested form may be a part): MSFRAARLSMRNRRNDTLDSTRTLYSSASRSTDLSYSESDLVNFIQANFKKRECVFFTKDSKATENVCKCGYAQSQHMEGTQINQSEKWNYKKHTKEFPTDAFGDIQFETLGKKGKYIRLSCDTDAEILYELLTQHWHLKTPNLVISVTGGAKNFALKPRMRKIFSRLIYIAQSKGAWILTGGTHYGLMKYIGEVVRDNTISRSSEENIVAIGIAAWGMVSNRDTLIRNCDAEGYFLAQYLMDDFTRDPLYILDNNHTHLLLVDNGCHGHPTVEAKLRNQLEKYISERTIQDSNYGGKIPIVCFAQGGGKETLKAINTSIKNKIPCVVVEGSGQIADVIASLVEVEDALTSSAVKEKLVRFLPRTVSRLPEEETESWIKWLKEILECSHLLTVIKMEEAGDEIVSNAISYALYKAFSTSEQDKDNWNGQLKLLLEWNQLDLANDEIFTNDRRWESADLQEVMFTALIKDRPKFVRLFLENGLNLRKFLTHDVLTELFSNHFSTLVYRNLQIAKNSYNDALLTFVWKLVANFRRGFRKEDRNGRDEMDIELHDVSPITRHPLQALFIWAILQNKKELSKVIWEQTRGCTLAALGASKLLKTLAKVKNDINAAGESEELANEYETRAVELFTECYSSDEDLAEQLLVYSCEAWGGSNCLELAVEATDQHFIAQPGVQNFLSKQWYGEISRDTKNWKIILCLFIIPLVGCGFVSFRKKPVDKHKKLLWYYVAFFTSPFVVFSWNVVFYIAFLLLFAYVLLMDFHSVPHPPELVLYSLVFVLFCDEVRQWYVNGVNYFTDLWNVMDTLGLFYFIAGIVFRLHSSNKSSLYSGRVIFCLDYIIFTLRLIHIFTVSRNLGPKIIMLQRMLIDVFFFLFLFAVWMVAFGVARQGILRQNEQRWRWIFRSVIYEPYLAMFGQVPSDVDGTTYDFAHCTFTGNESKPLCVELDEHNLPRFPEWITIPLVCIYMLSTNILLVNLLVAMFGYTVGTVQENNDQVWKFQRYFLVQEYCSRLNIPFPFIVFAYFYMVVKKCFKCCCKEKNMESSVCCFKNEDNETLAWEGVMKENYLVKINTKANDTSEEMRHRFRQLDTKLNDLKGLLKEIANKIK

[14] = target: T2, Transient receptor potential cation channel subfamily M member 8; assay: Inhibition of human TRPM8 expressed in HEK293T cells assessed as blocked of menthol-activated current at 10 uM by whole cell patch clamp electrophysiology relative to control; format: cell-based; in short: as §2
Target sequence in this assay (Q7Z2W7 whole entry, looked up, the tested form may be a part): as the sequence (Q7Z2W7 whole entry, the tested form may be a part) above

Phospholipase A2 = Phospholipase A2 (Homo sapiens, UniProt P04054); assay: Inhibition of PLA2 (unknown origin) using soybean phosphatidylcholine as substrate at 10 uM preincubated for 30 mins followed incubated for 60 mins after substrate addition by microplate reader relative to control
Phospholipase A2, sequence (P04054 23-148 limits assumed): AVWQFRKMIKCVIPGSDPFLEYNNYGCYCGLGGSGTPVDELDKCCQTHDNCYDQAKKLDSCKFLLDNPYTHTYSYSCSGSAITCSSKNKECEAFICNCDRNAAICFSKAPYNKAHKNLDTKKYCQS
In short: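 PLA2 (4 μg/L in PBS) was preincubated 30 min at 37 °C with inhibitor in 125 mM Tris. Substrate was then added for 60 min: soybean phosphatidylcholine with Tris, CaCl₂, sodium deoxycholate and 0.5% Triton X-100. Liberated free fatty acids were quantified colorimetrically at OD550. Results are % inhibition versus enzyme without inhibitor, n = 3.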

O=C(/C=C/c1ccc(-c2cccc(F)c2)cc1)Nc1ccccc1C(=O)O
Activity (SH-SY5Y [1]): < 23.7%
inhibition [2]: > 45%
IC50 [3]: 830 nM

CCCCCc1ccc(/C=C/C(=O)Nc2cc(Cl)ccc2C(=O)O)cc1
inhibition [2]: > 45%

CCCCCc1ccc(/C=C/C(=O)N2CCC(=O)c3ccccc32)cc1
inhibition [2]: < 45%

O=C(/C=C/c1ccc(N2CCOCC2)cc1)Nc1ccccc1C(=O)O
inhibition [2]: < 45%
inhibition [4]: inactive

O=C(/C=C/c1ccc(-c2ccccc2F)cc1)Nc1ccccc1C(=O)O
inhibition [2]: > 45%

CC(C)NC(=O)c1ccc(/C=C/C(=O)Nc2ccccc2C(=O)O)cc1
inhibition [2]: < 45%
inhibition [4]: inactive

Cc1cc(/C=C/C(=O)Nc2ccccc2C(=O)O)ccc1-c1ccccc1
inhibition [2]: > 45%

CCCc1ccc(/C=C/C(=O)Nc2ccccc2C(=O)O)cc1
inhibition [2]: < 45%
inhibition [4]: inactive

CCCCCc1ccc(/C=C/C(=O)Nc2c(Cl)cccc2C(=O)O)cc1
inhibition [2]: < 45%

CCCCCc1ccc(/C=C/C(=O)Nc2c(C)cccc2C(=O)O)cc1
inhibition [2]: < 45%

CCCCCc1ccc(/C=C/C(=O)N2CCCC(=O)c3ccccc32)cc1
inhibition [2]: < 45%

CCCCCc1ccc(/C=C/C(=O)Nc2cccc(C(=O)O)c2)cc1
inhibition [2]: > 45%

CC1=NN(c2ccccc2)C(=O)C1 [EDARAVONE]
Activity (Mus musculus [5]): 1.6
Activity (Mus musculus [6]): 46.2%
Activity (Mus musculus [7]): 43.9%
Activity (Mus musculus [8]): inactive
Activity (Mus musculus [9]): inactive
Activity (Mus musculus [10]): 39%
Activity (SH-SY5Y [11]): Non-Toxic
viability at 3 µM (SH-SY5Y [12]; read-out: Activity): 81.2%

O=C1CCCN(C(=O)/C=C/c2ccc(-c3ccccc3)cc2)c2ccccc21
inhibition [2]: < 45%

Cc1cccc(-c2ccc(/C=C/C(=O)Nc3ccccc3C(=O)O)cc2)c1
inhibition [2]: > 45%

CCCCCc1ccc(/C=C/c2ccccc2C(=O)O)cc1
inhibition [2]: < 45%

O=C(/C=C/c1ccc(-c2cccnc2)cc1)Nc1ccccc1C(=O)O
inhibition [2]: < 45%
inhibition [4]: inactive

COc1ccc(-c2ccc(/C=C/C(=O)Nc3ccccc3C(=O)O)cc2)cc1
inhibition [2]: > 45%

O=C(/C=C/c1ccc(-c2cccc(Cl)c2)cc1)Nc1ccccc1C(=O)O
inhibition [2]: > 45%

O=C(/C=C/c1ccc(-c2ccc(C(F)(F)F)cc2)cc1)Nc1ccccc1C(=O)O
inhibition [2]: > 45%

Cc1ccc(/C=C/C(=O)Nc2ccccc2C(=O)O)cc1
inhibition [2]: < 45%
inhibition [4]: inactive

COc1ccccc1-c1ccc(/C=C/C(=O)Nc2ccccc2C(=O)O)cc1
inhibition [2]: > 45%

CCCCCc1ccc(/C=C/C(=O)Nc2c(C(=O)O)ccc(C)c2C)cc1
inhibition [2]: < 45%

O=C(/C=C/c1ccc(N2CCCCC2)cc1)Nc1ccccc1C(=O)O
inhibition [2]: < 45%
inhibition [4]: inactive

O=C(/C=C/c1ccc(Cl)cc1)Nc1ccccc1C(=O)O
inhibition [2]: < 45%
inhibition [4]: inactive

CCc1ccc(/C=C/C(=O)Nc2ccccc2C(=O)O)cc1
inhibition [2]: < 45%
inhibition [4]: inactive

CCCCCc1ccc(/C=C/C(=O)Nc2ccc(Br)cc2C(=O)O)cc1
inhibition [2]: > 45%

O=C(/C=C/c1ccc(-c2ccccc2)cc1)Nc1cc(Cl)ccc1C(=O)O
inhibition [2]: > 45%

Cc1ccccc1-c1ccc(/C=C/C(=O)Nc2ccccc2C(=O)O)cc1
inhibition [2]: > 45%

COc1cccc(NC(=O)/C=C/c2ccc(Cl)cc2)c1
IC50 [13]: > 10000 nM

CCCCCc1ccc(/C=C/C(=O)Nc2ccc(C(=O)O)cc2)cc1
inhibition [2]: < 45%

O=C(/C=C/c1ccc(-c2ccccc2)cc1)Nc1ccc(Br)cc1C(=O)O
Activity (SH-SY5Y [1]): < 10%
inhibition [14]: 93.3%
inhibition [2]: > 45%
inhibition (Phospholipase A2): inactive
Activity (SH-SY5Y [12]): Active
IC50 [3]: 410 nM

CCCCCc1ccc(C(=O)Nc2ccccc2C(=O)O)cc1
inhibition [2]: > 45%

CCc1ccc(-c2ccc(/C=C/C(=O)Nc3ccccc3C(=O)O)cc2)cc1
inhibition [2]: > 45%

Clc1ccc(COC(Cn2ccnc2)c2ccc(Cl)cc2Cl)cc1 (configuration not stated) [ECONAZOLE]
IC50 [3]: 3000 nM

CC(C)(C)c1ccc(/C=C/C(=O)Nc2ccccc2C(=O)O)cc1
inhibition [2]: < 45%
inhibition [4]: inactive

CCCCCc1ccc(/C=C/C(=O)Nc2c(C)cc(Cl)cc2C(=O)O)cc1
inhibition [2]: < 45%

O=C(/C=C/c1ccc(-c2cccc(Br)c2)cc1)Nc1ccccc1C(=O)O
inhibition [2]: > 45%

O=C(/C=C/c1ccc(-c2cccc([N+](=O)[O-])c2)cc1)Nc1ccc(Br)cc1C(=O)O
inhibition [2]: > 45%

COc1cccc(-c2ccc(/C=C/C(=O)Nc3ccccc3C(=O)O)cc2)c1
inhibition [2]: > 45%

CCCCCc1ccc(/C=C/C(=O)Nc2cc(C)ccc2C(=O)O)cc1
Activity (SH-SY5Y [1]): < 10%
inhibition [14]: 88.1%
inhibition [2]: > 45%
inhibition (Phospholipase A2): inactive
Activity (SH-SY5Y [11]): Non-Toxic
Activity (SH-SY5Y [12]): Active
IC50 [3]: 467 nM

CC(C)c1ccc(-c2ccc(/C=C/C(=O)Nc3ccccc3C(=O)O)cc2)cc1
inhibition [2]: > 45%

O=C(/C=C/c1ccc(-c2cccc([N+](=O)[O-])c2)cc1)Nc1ccccc1C(=O)O
Activity (SH-SY5Y [1]): < 10%
inhibition [14]: 14.6%
inhibition [2]: > 45%
inhibition (Phospholipase A2): 24.6%
Activity (SH-SY5Y [11]): Non-Toxic
Activity (SH-SY5Y [12]): Active
IC50 [3]: 398 nM

Cc1cc(-c2ccccc2)ccc1/C=C/C(=O)Nc1ccccc1C(=O)O
inhibition [2]: > 45%

O=C(/C=C/c1ccc(-c2ccccc2)cc1)Nc1ccc(F)cc1C(=O)O
inhibition [2]: > 45%

O=C(/C=C/c1ccc(-c2ccc(F)cc2)cc1)Nc1ccccc1C(=O)O
inhibition [2]: < 45%

CCCCCc1ccc(/C=C/C(=O)c2ccccc2C(=O)O)cc1
inhibition [2]: > 45%

Clc1ccccc1C(c1ccccc1)(c1ccccc1)n1ccnc1 [CLOTRIMAZOLE]
IC50 [3]: 3000 nM

O=C(/C=C/c1ccc(-c2ccccc2)cc1)Nc1ccc(Cl)cc1C(=O)O
inhibition [2]: > 45%

Cc1ccc(C(=O)O)c(NC(=O)/C=C/c2ccc(-c3cccc([N+](=O)[O-])c3)cc2)c1
inhibition [2]: > 45%

CCCCCc1ccc(/C=C/C(=O)Nc2ccc(C)cc2C(=O)O)cc1
Activity (SH-SY5Y [1]): < 10%
inhibition [14]: 85.6%
inhibition [2]: > 45%
inhibition (Phospholipase A2): inactive
Activity (SH-SY5Y [12]): Active
IC50 [3]: 987 nM

O=C1CCN(C(=O)/C=C/c2ccc(-c3ccccc3)cc2)c2ccccc21
inhibition [2]: < 45%

CC(C)c1ccc(/C=C/C(=O)Nc2ccccc2C(=O)O)cc1
inhibition [2]: < 45%
inhibition [4]: inactive

O=C(/C=C/c1ccccc1)Nc1ccccc1C(=O)O
inhibition [2]: < 45%
inhibition [4]: inactive

O=C(/C=C/c1ccc(-c2ccccc2)cc1)N1C(=O)c2ccccc21
inhibition [2]: < 45%

CCCCCc1ccc(/C=C/C(=O)Nc2cc(F)c(F)cc2C(=O)O)cc1
inhibition [2]: > 45%

Cc1ccc(-c2ccc(/C=C/C(=O)Nc3ccccc3C(=O)O)cc2)cc1
inhibition [2]: > 45%

CCOc1ccc(/C=C/C(=O)Nc2ccccc2C(=O)O)cc1
inhibition [2]: < 45%
inhibition [4]: inactive

O=C(/C=C/c1ccc(-c2ccccc2C(F)(F)F)cc1)Nc1ccccc1C(=O)O
inhibition [2]: > 45%

CCCCCc1ccc(NC(=O)c2ccccc2C(=O)O)cc1
inhibition [2]: > 45%

O=C(/C=C/c1ccc(-c2ccccc2)cc1)Nc1ccccc1C(=O)O
inhibition [2]: > 45%
IC50 [3]: 2560 nM

CCOC(=O)Cn1nc(-c2ccc(C(F)(F)F)cc2)c2c1CCCCC2
IC50 [3]: 13 nM

CC(C)(C)c1ccc(-c2ccc(/C=C/C(=O)Nc3ccccc3C(=O)O)cc2)cc1
inhibition [2]: > 45%
